Screening results as filed in PubChem.
KCNK9 inh: inhibitors of human KCNK9 two-pore domain potassium channel; B-score at 10 µM; HEK293 KCNK9, FluxOR thallium flux fluorescence; active compounds read low; hit rate 1.2% among 310,000;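 active = ratio B-score over 3 SD below the library mean, with starting fluorescence within 5 SD of its mean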;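 note: negative B-score means less thallium flux so channel inhibition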
KCNK3 inh: human KCNK3 channel inhibition, primary screen; O14649; CHO-KCNK3 thallium flux, FluxOR fluorescence; active compounds read low; B-score at 10 µM; hit rate 0.84% among 340,000; AID 602410;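 active = B-score under library mean minus 4 SD, starting fluorescence ratio at most library mean plus 5 SD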;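 note: more negative B-score means stronger inhibition of thallium flux through KCNK3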
KCNQ1 inh: human KCNQ1 channel inhibition | P51787 | hit rate 1.3% among 310,000 | B-score at 10 µM | AID 2642 | CHO-K1 KCNQ1, FluxOR thallium flux fluorescence; active compounds read high;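 active = compounds whose thallium flux B-score, printed positive for inhibition, exceeds three library SD while starting fluorescence stays within three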;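 note: channel opened by potassium depolarization with thallium stimulus after 20 min compound exposure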
KCC2 mod: modulators of human KCC2 chloride dependent transport. Q9H2X9. KCC2 cells, thallium flux FluoZin-2 fluorescence. B-score of Tl+ flux slope (higher = more flux/activation; lower = inhibition) at 10 µM. hit rate 2.2% among 190,000. AID 1456;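 active = thallium flux slope and its plate-corrected score both differing from the plate sample mean at a set confidence after two filtering rounds, in either direction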;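 note: slope of fluorescence scaled to starting intensity during 10 to 20 s after thallium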
KCNQ1 act: human KCNQ1 channel potentiation or activation | P51787 | CHO-K1 KCNQ1, thallium flux FluxOR fluorescence; active compounds read high | B-score at 10 µM | hit rate 0.35% among 310,000 | AID 2648;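 active = fluorescence ratio B-score, a plate-corrected score, at least three library SD, with initial intensity B-score within 5 SD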
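Schedule – 37 °C overnight plating, 90-min dark dye load, 20-min compound pretreatment · System – stable KCNQ1 CHO-K1 line · Probe or stimulus – thallium- and potassium-containing depolarizing buffer · Measured by – kinetic FluxOR fluorescence, 10 s baseline plus 110 s post-stimulus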
hERG protect: hERG (human) protection from proarrhythmic block; Q12809; CHO-hERG, FluxOR thallium flux, dofetilide IC70 present; activation (rescue from dofetilide block), less the hit threshold, % at 10 µM; hit rate 0.51% among 310,000; AID 1511;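 active = activation above the mean of controls blocked by dofetilide plus 5 SD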;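 note: thallium influx through hERG after potassium depolarization seen as dye fluorescence rise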
The depositor's hits bear a star; i = inactive; / = no result given; ! = a repeat was not active. Most compounds without a hit are left out; they make up all but 4.1% or so of the library.

SMILES | KCNK9 inh | KCNK3 inh | KCNQ1 inh | KCC2 mod | KCNQ1 act | hERG protect
O=C1c2cccc3c([N+](=O)[O-])ccc(c23)C(=O)N1c1ccc(Cl)cn1 | i | i | 7* | / | i | -19.1
CC(C)NC(=O)Nc1n[nH]c(Nc2ccc(Cl)cc2)n1 | i | i | i | -1.75 | i | 5.3*
COc1cccc(N2CCN(c3nc(-c4ccccc4C)cc(=O)[nH]3)CC2)c1 | i | i | i | / | i | -3.0
Cc1cccc(C2C3=C(Nc4[nH]n(-c5ccccc5)c(=O)c42)c2ccccc2C3=O)c1 (centres undefined) | -7.48* | i | i | -1.44 | i | -23.0
CN(Cc1ccccc1)C(=S)NC(=O)C1CCCCC1 | i | i | i | 13.6* | i | -11.1
Cc1ccsc1/C=C/C1=Cc2c(sc(NC(=O)CSc3n[nH]c(N)n3)c2C#N)C(C)(C)C1 | i | i | 8* | -1.22 | i | -17.2
OC(CNCCc1ccc(C(F)(F)F)cc1)COc1cccc2ccccc12 (centres undefined) | i | i | i | -0.66 | i | 5.3*
O=C1c2cccc3c(N4CCCCC4)ccc(c23)C(=O)N1c1ccccn1 | -7.59* | i | 8* | / | i | -19.6
O=C1C(Cl)=C(N2CCCCCC2)C(=O)N1c1ccc(Cl)cc1 | i | i | i | / | i | -10.8
COC(=O)CCN(c1ccccc1)S(=O)(=O)c1cc(-c2cc(C)no2)ccc1OC | i | i | i | / | i | -11.3
COc1ccc(CN2C(=O)c3ccccc3C(/C=N/OCc3ccc(Cl)cc3)C2=O)cc1 (centres undefined) | i | i | 7* | / | i | -12.6
c1ccc2c(N3CCCCCC3)nc(-c3ccncc3)nc2c1 | -6.59* | i | i | -0.909 | i | -16.4
O=C(Nn1c(O)c(C=C2N=c3ccccc3=N2)sc1=S)c1ccc(Cl)cc1 | i | i | i | / | i | -8.8
COc1ccc(OC)c(C(c2nnnn2C2CCCC2)N2CCN(c3ccccc3F)CC2)c1 (centres undefined) | -8.91* | i | i | / | i | -7.0
C=CC(C)(C)c1c(O)c(CC=C(C)C)c(O)c2c(=O)c3ccc(O)c(O)c3oc12 | i | i | 6* | / | i | -9.3
Cc1ccc(NS(=O)(=O)c2cccc(C(=O)N3CCN(C(=O)c4ccco4)CC3)c2)cc1 | / | i | / | / | / | /
Cc1ccc(NC(=O)c2c(F)cccc2Cl)cc1S(=O)(=O)N1CCOCC1 | / | i | / | / | / | /
O=[N+]([O-])c1ccc(N(c2ccccc2)c2ccccc2)cc1 | i | i | 9* | 2 | i | -25.5
CC(C)N1CCc2c(sc(NC(=O)c3cc(-c4cccs4)nc4ccccc34)c2C(N)=O)C1 | -6.85* | i | i | 0.01 | i | -46.7
O=C(NC(=S)N1CCc2ccccc21)c1ccccc1Br | i | i | i | 60.3* | 45* | 52.3*
C/C(N)=C(/C#N)C(=O)COC(=O)c1cc(-c2cccc3ccccc23)nc2ccccc12 | i | i | 6* | -1 | i | -9.4
COC(=O)c1ccc(C(=O)OC)c(NC(=O)CCc2ccc(C)o2)c1 | i | i | i | / | i | 45.2*
CCN(C(=O)COC(=O)c1cc2ccccc2cc1OC)c1c(N)n(Cc2ccccc2)c(=O)[nH]c1=O | / | i | / | / | / | /
Cc1cccc2sc(NS(=O)(=O)c3ccccc3)nc12 | i | i | 6* | / | i | -2.0
CCOC(=O)C1(Cc2cccc(OC)c2)CCCN(C(=O)CCN2CCCO2)C1 (centres undefined) | i | i | i | / | i | -9.7
SMILES | KCNK9 inh | KCNK3 inh | KCNQ1 inh | KCC2 mod | KCNQ1 act | hERG protect
O=C(NCCCn1ccnc1)c1cc(S(=O)(=O)N2CCOCC2)c(Cl)cc1Cl | i | i | i | -1.64 | i | -7.1
Nc1cc(Cl)nnc1Cl | i | i | i | 0.0618 | i | -3.3
CCCn1ccnc1SCC(=O)Nc1c(C)n(C)n(-c2ccccc2)c1=O | / | i | / | / | / | /
c1ccc(-c2nnsc2-c2ncc[nH]2)cc1 | i | i | i | -0.0594 | i | 4.7*
Cc1cc(Oc2ccc(Br)cc2)nc(SCC(=O)c2ccccc2)n1 | i | i | i | -0.136 | i | -5.1
C=C1CC(Cn2cc(Br)c(=O)[nH]c2=O)(c2ccc(-c3ccccc3)cc2)OC1=O (centres undefined) | / | i | / | / | / | /
